Tests used:
CCRF-CEM = experiment: Cytotoxicity against human CCRF-CEM cells assessed as cell growth at 10 uM; format: functional; details: read-out: Activity
How it was run: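 Single-dose NCI-60 screen at 10 µM. Cells were grown in RPMI 1640 with 5% FBS and 2 mM L-glutamine, then treated for 48 h at 37 °C. Protein was measured by SRB staining with absorbance at 515 nm. Percentage growth was recorded, and inhibition percentage was calculated as 100 minus growth percentage.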

RXF 393 = experiment: Cytotoxicity against human RXF393 cells assessed as cell growth at 10 uM after 48 hrs by sulforhodamine B assay; format: functional; details: RXF 393, 48 h, read-out: Activity
SK-MEL-5 = experiment: Cytotoxicity against human SK-MEL-5 cells assessed as cell growth at 1 uM after 48 hrs by sulforhodamine B assay; format: functional; details: SK-MEL-5, 48 h, read-out: Activity
PC-3 = experiment: Cytotoxicity against human PC3 cells assessed as cell growth at 10 uM after 48 hrs by sulforhodamine B assay; format: functional; details: PC-3, 48 h, read-out: Activity
HCC 2998 = experiment: Cytotoxicity against human HCC2998 cells assessed as cell growth at 100 nM after 48 hrs by sulforhodamine B assay; format: functional; details: HCC 2998, 48 h, read-out: Activity
MCF7 = experiment: Cytotoxicity against human MCF7 cells assessed as cell growth at 10 uM after 48 hrs by sulforhodamine B assay; format: functional; details: MCF7, 48 h, read-out: Activity
SK-MEL-28 = experiment: Cytotoxicity against human SK-MEL-28 cells assessed as cell growth at 10 uM after 48 hrs by sulforhodamine B assay; format: functional; details: SK-MEL-28, 48 h, read-out: Activity
NCI-H226 = experiment: Cytotoxicity against human NCI-H226 cells assessed as cell growth at 1 uM after 48 hrs by sulforhodamine B assay; format: functional; details: NCI-H226, 48 h, read-out: Activity
KM12 = experiment: Cytotoxicity against human KM12 cells assessed as cell growth at 10 uM; format: functional; details: read-out: Activity
How it was run: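 NCI-60 screen: cells grown in RPMI 1640 with 5% FBS and 2 mM L-glutamine, plated at 5000–40,000 cells/well according to doubling time, and preincubated 24 h at 37 °C, 5% CO2. The single 10 µM dose (DMSO stock) was added, then incubated 48 h. Cells were TCA-fixed and stained with 0.4% SRB, read at 515 nm, and growth % calculated against time-zero and control plates.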

UO-31 = experiment: Cytotoxicity against human UO31 cells assessed as cell growth at 10 uM after 48 hrs by sulforhodamine B assay; format: functional; details: UO-31, 48 h, read-out: Activity
[1] = molecular target: Receptor-type tyrosine-protein kinase FLT3 (Homo sapiens, UniProt P36888); experiment: Inhibition of FLT3 by HotSpot assay
Chain of Receptor-type tyrosine-protein kinase FLT3 (P36888 whole entry): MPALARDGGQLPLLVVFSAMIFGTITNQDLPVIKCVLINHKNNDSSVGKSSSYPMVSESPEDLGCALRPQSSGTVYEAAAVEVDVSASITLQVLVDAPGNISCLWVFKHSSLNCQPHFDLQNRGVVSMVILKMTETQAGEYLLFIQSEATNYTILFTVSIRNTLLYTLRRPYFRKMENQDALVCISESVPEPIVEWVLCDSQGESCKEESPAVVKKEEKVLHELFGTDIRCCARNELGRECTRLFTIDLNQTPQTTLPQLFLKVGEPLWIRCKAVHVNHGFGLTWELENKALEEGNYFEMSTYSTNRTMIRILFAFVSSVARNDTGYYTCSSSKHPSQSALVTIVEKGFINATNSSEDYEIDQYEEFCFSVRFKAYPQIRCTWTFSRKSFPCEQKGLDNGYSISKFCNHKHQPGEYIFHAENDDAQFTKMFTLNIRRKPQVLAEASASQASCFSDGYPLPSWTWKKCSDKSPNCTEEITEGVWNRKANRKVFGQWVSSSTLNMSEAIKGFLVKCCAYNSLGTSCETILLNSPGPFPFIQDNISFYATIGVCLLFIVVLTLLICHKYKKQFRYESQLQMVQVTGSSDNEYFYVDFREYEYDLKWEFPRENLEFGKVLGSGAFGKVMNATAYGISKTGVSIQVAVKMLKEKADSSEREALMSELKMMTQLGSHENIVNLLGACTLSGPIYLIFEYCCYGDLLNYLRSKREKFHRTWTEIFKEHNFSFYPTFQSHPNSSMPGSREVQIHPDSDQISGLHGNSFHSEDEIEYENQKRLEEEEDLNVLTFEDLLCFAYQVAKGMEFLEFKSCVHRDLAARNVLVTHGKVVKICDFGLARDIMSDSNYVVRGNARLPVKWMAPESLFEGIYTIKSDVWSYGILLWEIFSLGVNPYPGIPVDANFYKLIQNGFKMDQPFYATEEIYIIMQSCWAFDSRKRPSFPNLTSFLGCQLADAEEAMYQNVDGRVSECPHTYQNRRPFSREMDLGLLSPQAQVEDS

[2] = molecular target: Receptor-type tyrosine-protein kinase FLT3 (Homo sapiens) (UniProt P36888); experiment: Inhibition of FLT3 at 10 uM by HotSpot assay
Chain of Receptor-type tyrosine-protein kinase FLT3 (Homo sapiens) (P36888 whole entry): as above

Structure (SMILES) | growth at 10 µM (CCRF-CEM) | growth at 10 µM (RXF 393) | growth at 1 µM (SK-MEL-5) | growth at 10 µM (PC-3) | growth at 0.1 µM (HCC 2998) | growth at 10 µM (MCF7) | growth at 10 µM (SK-MEL-28) | growth at 1 µM (NCI-H226) | growth at 10 µM (KM12) | growth at 10 µM (UO-31) | IC50 [1] | inhibition [2]
COc1cc(C)cc(-c2c(-c3ccnc(-c4ccc(C(C)=O)cc4)c3)cnn2CC#N)c1 | 53.7% | -27% | -37% | 27% | 104% | 17% | 46% | 34% | 80.2% | 15% |  | 
Cc1cc(O)cc(-c2nn(CC#N)cc2-c2ccnc(-c3ccc(Oc4ccccc4)cc3)c2)c1 |  | -87% |  | -60% | 107% | -82% | -100% | 6% | 39.9% | -81% |  | 
COc1cc(C)cc(-c2nn(CC#N)cc2-c2ccnc(-c3ccc(N(C)C)cc3)c2)c1 |  | -24% | -40% |  | 20% | -13% | 13% | 3% | 7.15% |  |  | 
Cc1cc(O)cc(-c2nn(CC#N)cc2-c2ccnc(-c3ccc(N(C)C)cc3)c2)c1 | 40.3% | -46% | -26% | -9% | 87% | -61% | -31% | 19% | 27.3% | -19% |  | 
COc1cc(C)cc(-c2c(-c3ccnc(-c4ccc(N(C)C)cc4)c3)cnn2CC#N)c1 | 3.55% |  | -31% | 4% |  |  |  |  |  | 7% | 1740 nM | 82.3%
COc1cc(C)cc(-c2nn(CC#N)cc2-c2ccc(-c3cccc(C(C)=O)c3)nc2)c1 | 15.4% | -58% | -13% | 1% | 81% | -28% | -1% | 29% | 34.1% | -6% |  | 
